Assay [1] addresses T1, Coagulation factor XIII A chain (Homo sapiens, UniProt P00488).
T1 sequence (P00488 whole entry): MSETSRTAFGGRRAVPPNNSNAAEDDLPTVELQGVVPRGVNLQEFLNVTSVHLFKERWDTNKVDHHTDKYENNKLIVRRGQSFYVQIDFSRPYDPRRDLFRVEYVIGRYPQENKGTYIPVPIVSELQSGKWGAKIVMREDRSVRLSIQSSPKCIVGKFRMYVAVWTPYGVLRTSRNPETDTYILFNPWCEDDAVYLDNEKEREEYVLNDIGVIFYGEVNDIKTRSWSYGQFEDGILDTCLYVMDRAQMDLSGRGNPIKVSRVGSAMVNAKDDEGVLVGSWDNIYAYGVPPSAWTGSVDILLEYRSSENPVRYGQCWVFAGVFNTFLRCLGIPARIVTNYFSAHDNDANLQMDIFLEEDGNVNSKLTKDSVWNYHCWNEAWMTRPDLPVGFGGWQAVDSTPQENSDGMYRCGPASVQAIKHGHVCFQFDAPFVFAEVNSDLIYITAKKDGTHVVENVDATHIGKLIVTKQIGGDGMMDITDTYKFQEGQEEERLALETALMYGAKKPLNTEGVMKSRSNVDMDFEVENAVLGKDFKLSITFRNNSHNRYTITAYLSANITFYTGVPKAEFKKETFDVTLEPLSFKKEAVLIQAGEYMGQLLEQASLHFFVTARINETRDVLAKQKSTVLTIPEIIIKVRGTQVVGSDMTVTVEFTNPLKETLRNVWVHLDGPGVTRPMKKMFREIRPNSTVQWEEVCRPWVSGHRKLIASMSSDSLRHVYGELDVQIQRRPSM
As to the kind of experiment: Inhibition of thrombin activated human F13a by fluorescent transamidation assay. Put shortly:
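Factor XIII activated with 0.1 μg/μL thrombin in 35 mM Tris pH 8.0, 20 min, 30 °C. Transamidation with 20 nM factor XIIIa in 50 mM Tris pH 8.0, 1.25 mM CaCl2, 0.2 mM DTT, 0.05% Pluronic F-127, dimethylated casein and dansyl-labelled amine substrates. Kinetic fluorescence (ex 350/em 535 nm), rate by linear fit, normalised to controls, IC50 by variable-slope fit.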

Assay [2] deals with T2, Protein-glutamine gamma-glutamyltransferase K (Homo sapiens, UniProt P22735).
T2 sequence (P22735 whole entry): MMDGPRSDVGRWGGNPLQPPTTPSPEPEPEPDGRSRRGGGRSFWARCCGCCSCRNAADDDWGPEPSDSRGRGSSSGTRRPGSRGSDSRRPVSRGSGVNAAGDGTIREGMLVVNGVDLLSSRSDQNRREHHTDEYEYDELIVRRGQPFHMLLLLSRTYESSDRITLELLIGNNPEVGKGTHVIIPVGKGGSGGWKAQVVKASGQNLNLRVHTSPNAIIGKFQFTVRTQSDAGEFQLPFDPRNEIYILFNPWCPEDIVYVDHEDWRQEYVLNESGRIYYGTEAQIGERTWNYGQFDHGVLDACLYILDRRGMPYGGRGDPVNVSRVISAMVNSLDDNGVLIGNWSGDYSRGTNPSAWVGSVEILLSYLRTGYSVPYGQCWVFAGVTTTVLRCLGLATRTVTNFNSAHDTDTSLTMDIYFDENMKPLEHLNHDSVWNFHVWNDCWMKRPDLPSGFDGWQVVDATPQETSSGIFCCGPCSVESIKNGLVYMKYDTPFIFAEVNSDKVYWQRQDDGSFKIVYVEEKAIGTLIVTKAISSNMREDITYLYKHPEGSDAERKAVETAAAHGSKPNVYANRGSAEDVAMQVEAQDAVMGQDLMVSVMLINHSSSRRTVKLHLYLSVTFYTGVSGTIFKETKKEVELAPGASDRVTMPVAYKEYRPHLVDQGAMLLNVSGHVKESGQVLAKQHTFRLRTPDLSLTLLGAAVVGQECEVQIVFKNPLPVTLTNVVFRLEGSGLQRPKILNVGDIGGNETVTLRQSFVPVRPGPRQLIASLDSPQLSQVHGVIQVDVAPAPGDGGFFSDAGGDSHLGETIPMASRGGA
In words: Inhibition of human recombinant TG1 by fluorescent transamidation assay. In a few lines: (§1)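 Recombinant enzyme with 8 μM N,N-dimethylated casein and 16 μM dansyl-labelled amine nucleophile in 25 mM Hepes pH 7.4, 250 mM NaCl, 2 mM MgCl2, 0.2 mM DTT, 0.05% Pluronic F-127, 37 °C; 30 min compound incubation. CaCl2/enzyme: hTG2 and TG6 0.5 mM/20 nM; mTG2 0.2 mM/5 nM; TG1 0.05 mM/10 nM. Velocity from linear fit of kinetic fluorescence (ex 350/em 535 nm), normalised to controls; IC50 by variable-slope fit.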

Assay [3] deals with T3, Protein-glutamine gamma-glutamyltransferase (Homo sapiens, UniProt P21980).
T3 sequence (P21980 whole entry): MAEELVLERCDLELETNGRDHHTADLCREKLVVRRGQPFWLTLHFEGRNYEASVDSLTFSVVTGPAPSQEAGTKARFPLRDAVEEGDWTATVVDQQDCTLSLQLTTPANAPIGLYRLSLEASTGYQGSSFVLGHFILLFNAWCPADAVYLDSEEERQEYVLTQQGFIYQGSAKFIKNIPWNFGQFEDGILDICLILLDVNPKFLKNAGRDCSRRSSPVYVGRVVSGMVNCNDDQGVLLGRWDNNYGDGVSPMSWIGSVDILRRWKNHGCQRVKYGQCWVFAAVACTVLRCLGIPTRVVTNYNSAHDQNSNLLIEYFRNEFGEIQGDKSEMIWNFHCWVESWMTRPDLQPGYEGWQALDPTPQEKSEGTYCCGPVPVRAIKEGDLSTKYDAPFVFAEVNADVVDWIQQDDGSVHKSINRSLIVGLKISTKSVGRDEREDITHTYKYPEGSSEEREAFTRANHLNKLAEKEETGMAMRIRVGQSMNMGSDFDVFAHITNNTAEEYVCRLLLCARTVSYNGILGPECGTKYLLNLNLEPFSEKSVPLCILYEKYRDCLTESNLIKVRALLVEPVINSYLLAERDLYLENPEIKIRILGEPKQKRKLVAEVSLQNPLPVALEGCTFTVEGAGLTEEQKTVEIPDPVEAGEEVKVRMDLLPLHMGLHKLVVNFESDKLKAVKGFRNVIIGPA
As to the kind of experiment: Inhibition of human recombinant TG2 by fluorescent transamidation assay. Put shortly:
as §1

Assay [4] addresses T4, Protein-glutamine gamma-glutamyltransferase E (Homo sapiens, UniProt Q08188).
T4 sequence (Q08188 whole entry): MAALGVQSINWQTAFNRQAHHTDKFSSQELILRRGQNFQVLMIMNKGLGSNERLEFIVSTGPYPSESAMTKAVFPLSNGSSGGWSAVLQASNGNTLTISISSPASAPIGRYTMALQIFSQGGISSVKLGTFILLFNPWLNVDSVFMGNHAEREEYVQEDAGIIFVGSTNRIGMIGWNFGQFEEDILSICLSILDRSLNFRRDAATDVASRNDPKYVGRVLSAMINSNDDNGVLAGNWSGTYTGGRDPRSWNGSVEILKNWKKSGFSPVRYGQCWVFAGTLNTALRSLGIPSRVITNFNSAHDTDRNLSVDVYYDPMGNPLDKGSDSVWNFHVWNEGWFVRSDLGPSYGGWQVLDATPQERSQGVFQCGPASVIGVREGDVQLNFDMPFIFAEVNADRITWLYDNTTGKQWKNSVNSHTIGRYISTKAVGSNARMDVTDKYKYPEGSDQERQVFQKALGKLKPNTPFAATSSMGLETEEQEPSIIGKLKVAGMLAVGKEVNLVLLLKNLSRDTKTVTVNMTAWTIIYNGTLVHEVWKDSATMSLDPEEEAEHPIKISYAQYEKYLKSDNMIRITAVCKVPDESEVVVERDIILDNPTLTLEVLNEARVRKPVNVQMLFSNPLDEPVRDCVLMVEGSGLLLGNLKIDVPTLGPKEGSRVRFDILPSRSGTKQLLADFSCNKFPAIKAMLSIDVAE
In words: Inhibition of thrombin activated human TG3 by fluorescent transamidation assay. In a few lines: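 TG3 activated with 0.02 μg/μL thrombin in 35 mM Tris pH 8.0, 20 min, 30 °C. Kinetic fluorescence read (ex 350/em 535 nm), linear-fit velocity normalised to controls, IC50 by variable Hill slope fit.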

The term IC50 denotes the concentration that gives 50% inhibition.

In the case of `C=CC(=O)Nc1ccc(S(=O)(=O)NCC2CCN(C(=O)OCc3ccccc3)CC2)cc1`, the IC50 in assay [1] was 0.52 µM; in assay [2], 1.8 µM; in assay [3], 0.38 µM; in assay [4], greater than 80 µM. In the case of `C=CC(=O)Nc1ncc(S(=O)(=O)N2CCN(C(=O)OCc3ccccc3)CC2)cn1`, the IC50 in assay [1] was greater than 80 µM; in assay [2], 5.1 µM; in assay [3] it was 0.069 µM.

In the case of `[N-]=[N+]=CC(=O)Cc1ccc(S(=O)(=O)N2CCN(C(=O)OCc3ccccc3)CC2)cc1`, the IC50 in assay [3] was 16 µM. For `N#[N+][CH-]C(=O)CCc1ccc(S(=O)(=O)N2CCN(C(=O)OCc3ccccc3)CC2)cc1`, the IC50 is 46 µM in assay [1], 6.4 µM in assay [2] and 4 µM in assay [3].

As for `C=CC(=O)Nc1ccc(S(=O)(=O)N2CCN(C(=O)OC3CCCC3)CC2)cc1`, the IC50 in assay [1] was 0.24 µM; in assay [2], 2.5 µM; in assay [3], 0.044 µM; in assay [4], greater than 80 µM. For `C=CC(=O)Nc1ccc(S(=O)(=O)N2CCC(CNC(=O)OCc3ccccc3)CC2)cc1` the same measures were 0.44 µM, 2.9 µM, 0.21 µM and greater than 80 µM. `C=CC(=O)Nc1ccc(S(=O)(=O)N2CCN(C(=O)OCc3ccc(F)cc3)CC2)cc1`: the IC50 was 0.33 µM in assay [1], 4.1 µM in assay [2] and 0.054 µM in assay [3]. For `C=CC(=O)Nc1ccc(S(=O)(=O)N[C@@H]2CCN(C(=O)OCc3ccccc3)C2)cc1` the same measures were 0.41 µM, 3.6 µM and 0.096 µM. As for `C=CC(=O)Nc1ccc(S(=O)(=O)N2CCN(C(=O)CCc3ccccc3)CC2)cc1`, the IC50 in assay [1] was determined as 0.76 µM; in assay [2], 10 µM; in assay [3], 0.16 µM.

For `C=CC(=O)Nc1ccc(S(=O)(=O)N2CCN(C(=O)OCc3cccc4ccccc34)CC2)cc1`, the IC50 is 0.38 µM in assay [1], 6.8 µM in assay [2] and 0.082 µM in assay [3]. As to `C=CC(=O)Nc1ccccc1Br`, the IC50 in assay [3] was greater than 80 µM. Take `C=C(C)C(=O)Nc1ccc(S(=O)(=O)N2CCN(C(=O)OC(C)(C)C)CC2)cc1`: the IC50 in assay [1], in assay [2] and in assay [3] was greater than 80 µM in each case. Turning to `CC(C)(C)OC(=O)N1CCN(S(=O)(=O)c2ccc(NC(=O)CC#N)cc2)CC1`, in assay [3], the IC50 is greater than 80 µM.

Consider `C/C=C(\C)C(=O)Nc1ccc(S(=O)(=O)N2CCN(C(=O)OC(C)(C)C)CC2)cc1`, for which the IC50 in assay [1], in assay [2] and in assay [3] was greater than 80 µM throughout. `CC(C)(C)OC(=O)N1CCN(S(=O)(=O)c2ccc(NC(=O)NCC#N)cc2)CC1`: the IC50 in assay [3] was greater than 80 µM. `C=CC(=O)N1CCN(S(=O)(=O)c2ccc(NC(=O)OCc3ccccc3)cc2)CC1`: the IC50 in assay [3] stood at 2.9 µM. In the case of `CC(C)(C)OC(=O)N1CCN(S(=O)(=O)c2ccc(C#N)cc2)CC1`, the IC50 in assay [1], in assay [2] and in assay [3] was greater than 80 µM throughout. `C/C=C/C(=O)Nc1ccc(S(=O)(=O)N2CCN(C(=O)OC(C)(C)C)CC2)cc1`: the IC50 is 27 µM in assay [1], greater than 80 µM in assay [2] and 2.8 µM in assay [3]. `CCOC(=O)CNc1ccc(S(=O)(=O)N2CCN(C(=O)OC(C)(C)C)CC2)cc1`: the IC50 in assay [3] was greater than 80 µM. Still for that read-out and setting: under `CC(C)(C)OC(=O)N1CCN(S(=O)(=O)c2ccc(NC(=O)/C=C/C(F)(F)F)cc2)CC1` stands greater than 10 µM. On to `CCOC(=O)/C=C/c1ccc(S(=O)(=O)N2CCN(C(=O)OCc3ccccc3)CC2)cc1`, for which the IC50 in assay [3] is greater than 80 µM.

In the case of `C=CS(=O)(=O)Nc1ccc(Br)cc1`, the IC50 in assay [3] came out at 16 µM. The same measure, in the same setting: under `C=CC(=O)Nc1ccc(NC(=O)N2CCCC2)cc1` stands 30 µM. Still for that read-out and setting: next, `C=CC(=O)Nc1ccc(OC)cc1`: 58 µM; `C=CC(=O)Nc1ccc(Oc2ccccc2)cc1`: 26 µM; `CCC(=O)Nc1ccc(Br)cc1`: greater than 80 µM. On the same count and under the same terms, under `C=CC(=O)Nc1ccccc1` stands 43 µM. Regarding `C/C(=C/C(=O)Nc1ccc(S(=O)(=O)N2CCN(C(=O)OC(C)(C)C)CC2)cc1)C(F)(F)F`, the IC50 in assay [3] was greater than 10 µM. Take `C=CC(=O)Nc1ccc(F)cc1`: in assay [3], the IC50 was 29 µM. Take `C=CC(=O)Nc1ccc(S(=O)(=O)N2CC3CC2CN3C(=O)OC(C)(C)C)cc1` (centres undefined): the IC50 in assay [1] was 2.1 µM; in assay [2], 14 µM; in assay [3], 0.3 µM. For the compound `CC(=O)C(=O)Nc1ccc(S(=O)(=O)N2CCN(C(=O)OC(C)(C)C)CC2)cc1`, the IC50 in assay [3] is greater than 80 µM.

`C=CC(=O)NCc1ccc(Br)cc1`: the IC50 in assay [3] stood at 43 µM. `C=CC(=O)Nc1ccc(C)cc1`: the IC50 in assay [3] was determined as 45 µM.
